Results reported in ChEMBL document CHEMBL2057142, “Discovery and optimization of novel fatty acid transport protein 1 (FATP1) inhibitors” (Bioorg Med Chem Lett, 2012).
pIC50: −log10 of the molar value.

How the values were obtained:
Mus musculus [1] = experiment: Drug metabolism in iv dosed mouse assessed as 2-(4-ethyl-5-((phenylamino)methyl)-4H-1,2,4-triazol-3-ylthio)-N-(4-(1-hydroxypropyl)phenyl)acetamide formation after 5 mins by LC/MS/MS analysis; type: ADME, organism-based; conditions: in vivo
In short: (§1)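 Compound dosed intravenously to mouse; blood sampled at 5 min and metabolites identified by LC–MS/MS analysis.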

Mus musculus [2] = experiment: Drug metabolism in iv dosed mouse assessed as 2-(4-ethyl-5-((phenylamino)methyl)-4H-1,2,4-triazol-3-ylthio)acetic acid formation after 5 mins by LC/MS/MS analysis; type: ADME, organism-based; conditions: in vivo; in short: as §1
[3] = target: Long-chain fatty acid transport protein 1 (Homo sapiens, UniProt Q6PCB7); experiment: Inhibition of human recombinant FATP1 acyl-coA synthetase activity using [14C]oleic acid as substrate
[4] = Metabolic stability in rat blood assessed as compound remaining after 2 hrs; type: ADME, tissue-based; conditions: read-out: Stability
In short: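 Test compound incubated with rat blood for 2 h; parent compound remaining (%) measured.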

[5] = target: Long-chain fatty acid transport protein 1 (Mus musculus, UniProt Q60714); experiment: Inhibition of mouse recombinant FATP1 acyl-coA synthetase activity using [14C]oleic acid as substrate
Rattus norvegicus [6] = experiment: (§2) Half life in rat at 1 mg/kg, iv; type: ADME, organism-based; set-up: dose 1 mg/kg, route intravenous; conditions: in vivo, BLD = below limit of detection
In short: (§3)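 Intravenous dosing to rats at 1 mg/kg in DMA/PG/(20% HPβCD in saline) 10:10:80; plasma pharmacokinetic parameters averaged from two rats.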

[7] = Volume of distribution in rat at 1 mg/kg, iv; type: ADME, organism-based; set-up: dose 1 mg/kg, route intravenous; conditions: in vivo; in short: as §3
Rattus norvegicus [8] = experiment: (§4) AUC in rat at 10 mg/kg, po; type: ADME, organism-based, Plasma; set-up: dose 10 mg/kg, route oral; conditions: in vivo, BLD = below limit of detection
In short: (§5)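 Rats dosed orally at 10 mg/kg in DMA/PG/(20% HPβCD in saline) 10:10:80; plasma levels measured, values averaged from two rats.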

Rattus norvegicus [9] = experiment: (§6) Cmax in rat at 10 mg/kg, po; type: ADME, organism-based; set-up: dose 10 mg/kg, route oral; conditions: in vivo, BLD = below limit of detection; in short: as §5
[10] = Clearance in rat at 1 mg/kg, iv; type: ADME, organism-based; set-up: dose 1 mg/kg, route intravenous; conditions: in vivo; in short: as §3
Rattus norvegicus [11] = experiment: (§7) Tmax in rat at 10 mg/kg, po; type: ADME, organism-based; set-up: dose 10 mg/kg, route oral; conditions: in vivo, BLD = below limit of detection; in short: as §5
Blood = experiment: Drug metabolism in rat blood assessed as 1-(2-((4-ethyl-5-((phenylamino)methyl)-4H-1,2,4-triazol-3-ylthio)methyl)benzo[d]oxazol-5-yl)propan-1-ol formation; type: ADME, tissue-based
[12] = as §2; type: ADME, organism-based; set-up: dose 1 mg/kg, route intravenous; conditions: in vivo; in short: as §3
[13] = as §4; type: ADME, organism-based, Plasma; set-up: dose 10 mg/kg, route oral; conditions: plasma; in short: as §5
[14] = as §6; type: ADME, organism-based; set-up: dose 10 mg/kg, route oral; conditions: in vivo; in short: as §5
[15] = Oral bioavailability in rat at 10 mg/kg; type: ADME, organism-based; conditions: in vivo; in short: as §5
[16] = as §7; type: ADME, organism-based; set-up: dose 10 mg/kg, route oral; conditions: in vivo; in short: as §5
[17] = target: Long-chain fatty acid transport protein 1 (Mus musculus) (UniProt Q60714); experiment: Inhibition of mouse recombinant FATP1 acyl-coA synthetase activity using [14C]oleic acid as substrate at 10 uM
In short: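 Same radiometric acyl-CoA synthetase assay with 10 μM [1-¹⁴C] oleic acid, 0.5 mM ATP, 0.5 mM CoA, 5 mM MgCl₂ in Tris-HCl pH 7.4 buffer with Triton X-100 and DTT; test compound at 10 μM, read-out as percent inhibition of ACS activity.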

Chain of Long-chain fatty acid transport protein 1 (Mus musculus, UniProt Q60714) (Q60714 whole entry): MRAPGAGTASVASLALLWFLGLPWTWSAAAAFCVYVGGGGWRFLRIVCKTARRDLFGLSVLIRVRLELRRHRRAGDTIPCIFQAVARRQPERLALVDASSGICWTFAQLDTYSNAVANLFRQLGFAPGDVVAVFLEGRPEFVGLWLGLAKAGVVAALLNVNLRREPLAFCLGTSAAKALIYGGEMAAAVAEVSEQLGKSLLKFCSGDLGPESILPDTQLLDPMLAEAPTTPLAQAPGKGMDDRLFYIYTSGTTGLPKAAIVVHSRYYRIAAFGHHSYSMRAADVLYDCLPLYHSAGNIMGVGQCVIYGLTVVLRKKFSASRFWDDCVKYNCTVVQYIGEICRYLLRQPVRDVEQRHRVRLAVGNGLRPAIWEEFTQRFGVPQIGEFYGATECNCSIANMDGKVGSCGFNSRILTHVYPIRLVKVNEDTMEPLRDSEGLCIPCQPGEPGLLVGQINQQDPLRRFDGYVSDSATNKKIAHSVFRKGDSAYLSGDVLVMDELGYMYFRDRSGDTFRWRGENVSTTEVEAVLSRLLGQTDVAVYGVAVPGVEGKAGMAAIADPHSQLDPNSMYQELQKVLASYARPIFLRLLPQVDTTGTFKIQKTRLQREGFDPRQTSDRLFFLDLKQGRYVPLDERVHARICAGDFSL
Chain of Long-chain fatty acid transport protein 1 (Homo sapiens, UniProt Q6PCB7) (Q6PCB7 whole entry): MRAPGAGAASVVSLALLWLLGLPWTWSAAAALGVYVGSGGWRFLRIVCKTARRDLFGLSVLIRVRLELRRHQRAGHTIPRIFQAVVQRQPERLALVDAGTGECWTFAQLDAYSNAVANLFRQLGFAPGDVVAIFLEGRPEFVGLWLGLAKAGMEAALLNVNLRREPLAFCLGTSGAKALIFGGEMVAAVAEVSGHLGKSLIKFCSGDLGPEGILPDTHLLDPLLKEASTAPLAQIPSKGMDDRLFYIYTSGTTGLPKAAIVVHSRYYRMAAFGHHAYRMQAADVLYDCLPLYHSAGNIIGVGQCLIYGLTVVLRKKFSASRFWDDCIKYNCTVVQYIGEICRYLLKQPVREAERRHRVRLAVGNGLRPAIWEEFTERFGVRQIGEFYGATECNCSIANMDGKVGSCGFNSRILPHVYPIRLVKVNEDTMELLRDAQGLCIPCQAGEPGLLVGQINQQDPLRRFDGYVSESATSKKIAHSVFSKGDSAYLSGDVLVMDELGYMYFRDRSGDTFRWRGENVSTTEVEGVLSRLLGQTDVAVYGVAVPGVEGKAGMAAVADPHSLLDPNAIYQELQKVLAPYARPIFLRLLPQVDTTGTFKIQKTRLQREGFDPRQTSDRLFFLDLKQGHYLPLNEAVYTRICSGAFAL
Chain of Long-chain fatty acid transport protein 1 (Mus musculus) (Q60714 whole entry, looked up): as the sequence (Q60714 whole entry) above

Row | pIC50 [3] | pIC50 [5] | Structure (SMILES) | also measured
1 | 6.40 | 6.00 | CCC(=O)c1ccc(NC(=O)CSc2nnc(CNc3ccccc3)n2CC)cc1 | Drug metabolism (Mus musculus [1]): Active; Drug metabolism (Mus musculus [2]): Active; remaining at 2 h [4]: 28%
2 | < 6.00 | 5.43 | CCC(O)c1ccc2oc(CSc3nnc(CNc4ccccc4)n3CC)nc2c1 (stereo not drawn) | remaining at 2 h [4]: 80%
3 | < 6.00 | < 5.00 | CCn1c(CNc2ccccc2)nnc1SCC(=O)Nc1ccc(C(=O)N(C)C)cc1 | 
4 | < 6.00 | 5.57 | CCn1c(CNc2ccccc2)nnc1SCc1nc2cc(OC)ccc2o1 | 
5 | 6.72 | 6.44 | CCC(=O)c1ccc2oc(CSc3nnc(CNc4ccccc4)n3CC)nc2c1 | t1/2 (Rattus norvegicus [6]): BLD; Vd [7]: 2.69 L/kg; remaining at 2 h [4]: 8.9%; AUC (Rattus norvegicus [8]): BLD; Cmax (Rattus norvegicus [9]): BLD; clearance [10]: 22.7 L/h/kg; Tmax (Rattus norvegicus [11]): BLD; Drug metabolism (Blood): Active
6 | < 6.00 | < 5.00 | CCn1c(CNc2ccccc2)nnc1SCC(=O)Nc1ccc(C(=O)O)cc1 | 
7 | < 6.00 | < 5.00 | CCNC(=O)c1ccc(NC(=O)CSc2nnc(CNc3ccccc3)n2CC)cc1 | 
8 | < 6.00 | 5.54 | CCOC(=O)c1cccc(NC(=O)CSc2nnc(CNc3ccccc3)n2CC)c1 | 
9 | < 6.00 | 5.64 | CCn1c(CNc2ccccc2)nnc1SCc1nc2cc(Cl)ccc2o1 | remaining at 2 h [4]: 92%
10 | 6.05 | 5.92 | CCC(=O)c1ccc2nc(CSc3nnc(CNc4ccccc4)n3CC)oc2c1 | remaining at 2 h [4]: 35%
11 | 6.24 | 5.70 | CCC(=O)c1ccc(N(C)C(=O)CSc2nnc(CNc3ccccc3)n2CC)cc1 | remaining at 2 h [4]: 1.9%
12 | < 6.00 | < 5.00 | CCn1c(CNc2ccccc2)nnc1SCc1nc2cc(C)ccc2o1 | 
13 | < 6.00 | < 5.00 | CCn1nnc(-c2ccc(NC(=O)CSc3nnc(CNc4ccccc4)n3CC)cc2)n1 | 
14 | < 6.00 | < 5.00 | CCn1c(CNc2ccccc2)nnc1SCC(=O)Nc1ccc(OC)cc1 | 
15 | 6.17 | 6.08 | CCOC(=O)c1ccc2oc(CSc3nnc(CNc4ccccc4)n3CC)nc2c1 | remaining at 2 h [4]: 0%
16 | 6.22 | 6.28 | CCn1c(CNc2ccccc2)nnc1SCc1nc2cc(C(=O)C(C)C)ccc2o1 | remaining at 2 h [4]: 42%
17 | 7.00 | 7.04 | CCn1c(CNc2ccccc2)nnc1SCc1nc2cc(OC(F)(F)F)ccc2o1 | half-life [12]: 61.2 min; Vd [7]: 1.73 L/kg; remaining at 2 h [4]: 100%; AUC [13]: 0.2 µg·h/mL; Cmax [14]: 0.19 µg/mL; bioavailability [15]: 5.4%; clearance [10]: 3.12 L/h/kg; Tmax [16]: 19.8 min
18 | < 6.00 | 5.27 | CCn1c(CNc2ccccc2)nnc1SCc1nc2ccc(Cl)cc2o1 | 
19 | < 6.00 | < 5.00 | CCn1c(CNc2ccccc2)nnc1SCC(=O)Nc1ccc(C(=O)OC(C)(C)C)cc1 | 
20 | < 6.00 | < 5.00 | CCn1c(CNc2ccccc2)nnc1SCC(=O)Nc1ccc(C(=O)NC)cc1 | 
21 | < 6.00 | 5.11 | CCn1c(CNc2ccccc2)nnc1SCc1nc2cc(F)ccc2o1 | 

Row | pIC50 [3] | pIC50 [5] | Structure (SMILES) | also measured
22 | 6.27 |  | CCn1c(CNc2ccccc2)nnc1SCC(=O)Nc1ccc(C(=O)OC)cc1 | inhibition [17]: 56%
23 | 6.48 | 5.96 | CCOC(=O)c1ccc(NC(=O)CSc2nnc(CNc3ccccc3)n2CC)cc1 | 
24 | < 6.00 | < 5.00 | CCn1c(CNc2ccccc2)nnc1SCc1nc2ccccc2o1 | 
25 | 5.78 | 4.92 | CCC(=O)c1ccc2oc(CS(=O)(=O)c3nnc(CNc4ccccc4)n3CC)nc2c1 | remaining at 2 h [4]: 44%
26 | < 6.00 | < 5.00 | CCC(=O)c1ccc(N(CC)C(=O)CSc2nnc(CNc3ccccc3)n2CC)cc1 | 
27 | < 6.00 | < 5.00 | CCn1c(CNc2ccccc2)nnc1SCC(=O)Nc1ccc(C(=O)c2ccccc2)cc1 | 
28 | 5.18 | < 5.00 | C=CCn1c(CNc2ccccc2)nnc1SCC(=O)Nc1ccc(OC)cc1 | 
29 | < 6.00 | 5.29 | CCn1c(CNc2ccccc2)nnc1SCC(=O)Nc1ccc(C#N)cc1 | 
30 | < 6.00 | < 5.00 | CC/C(=N/OC)c1ccc2oc(CSc3nnc(CNc4ccccc4)n3CC)nc2c1 | 
31 | < 6.00 |  | CCn1c(CNc2ccccc2)nnc1SCC(=O)Nc1ccc(C(C)=O)cc1 | inhibition [17]: 63%
32 | < 6.00 | 5.74 | CCc1ccc2oc(CSc3nnc(CNc4ccccc4)n3CC)nc2c1 | 
33 | 6.44 | 6.44 | CCn1c(CNc2ccccc2)nnc1SCc1nc2cc(C(F)(F)F)ccc2o1 | half-life [12]: 73.8 min; Vd [7]: 1.86 L/kg; AUC [13]: 0.28 µg·h/mL; Cmax [14]: 0.22 µg/mL; bioavailability [15]: 9.2%; clearance [10]: 3.36 L/h/kg; Tmax [16]: 19.8 min
34 | 6.64 | 5.96 | CCCC(=O)c1ccc(NC(=O)CSc2nnc(CNc3ccccc3)n2CC)cc1 | 
35 | < 6.00 | < 5.00 | CCn1c(CNc2ccccc2)nnc1SCC(=O)Nc1ccc(Cl)cc1 | 
36 | < 6.00 | < 5.00 | CCn1c(CNc2ccccc2)nnc1SCC(=O)Nc1ccccc1 | 
37 | 5.12 | < 5.00 | CCOC(=O)c1ccc(NC(=O)CSc2nnc(CSCc3ccccc3)n2CC)cc1 | 
38 | < 6.00 | < 5.00 | CCn1c(CNc2ccccc2)nnc1SCC(=O)Nc1ccc(S(C)(=O)=O)cc1 | 
39 | < 6.00 | < 5.00 | CCOC(=O)c1ccc2c(c1)CCN2C(=O)CSc1nnc(CNc2ccccc2)n1CC | 
40 | 6.40 | 5.82 | CCC(=O)c1ccc(NC(=O)CSc2nnc(CNc3ccccc3)n2CC)cn1 | 
41 | 6.59 | 6.70 | CC/C(=N/O)c1ccc2oc(CSc3nnc(CNc4ccccc4)n3CC)nc2c1 | remaining at 2 h [4]: 100%
42 | < 6.00 | 5.54 | CCOC(=O)c1ccc2c(c1)CCCN2C(=O)CSc1nnc(CNc2ccccc2)n1CC | 
